{
  "source": "paper PMC4301979",
  "about": "(Nature chemical biology, 2015)",
  "key": {"[1]": {"tested_on": "human lymphoblast cell lines (LCLs)", "assay": "targeted LC-MS analysis of lyso-PS in LCLs", "format": "cell-based", "conditions": "1 μM, 4 h", "procedure,_shortened": "(§1)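 Cells grown in RPMI 1640 with 10% FCS and penicillin-streptomycin. 3 x 10^6 cells washed, then exposed to test compound (1 μM) or DMSO for 4 h at 37 °C, 5% CO2, in serum-free, phenol red-free RPMI. Media and cells extracted with 2:1 CHCl3:MeOH plus internal standards. Lipids quantified by LC-MS MRM (ESI) as peak area versus unnatural internal standard, normalized to cell number.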"}, "[2]": {"tested_on": "COLO205 cells", "assay": "LC-MS-based lipid profiling of treated cells", "format": "cell-based, human", "conditions": "COLO205, 1 μM, 4 h", "procedure,_shortened": "as §1"}, "[3]": {"target": "T1, ABHD16A (Homo sapiens, UniProt O95870)", "T1 sequence (O95870 1-558)": "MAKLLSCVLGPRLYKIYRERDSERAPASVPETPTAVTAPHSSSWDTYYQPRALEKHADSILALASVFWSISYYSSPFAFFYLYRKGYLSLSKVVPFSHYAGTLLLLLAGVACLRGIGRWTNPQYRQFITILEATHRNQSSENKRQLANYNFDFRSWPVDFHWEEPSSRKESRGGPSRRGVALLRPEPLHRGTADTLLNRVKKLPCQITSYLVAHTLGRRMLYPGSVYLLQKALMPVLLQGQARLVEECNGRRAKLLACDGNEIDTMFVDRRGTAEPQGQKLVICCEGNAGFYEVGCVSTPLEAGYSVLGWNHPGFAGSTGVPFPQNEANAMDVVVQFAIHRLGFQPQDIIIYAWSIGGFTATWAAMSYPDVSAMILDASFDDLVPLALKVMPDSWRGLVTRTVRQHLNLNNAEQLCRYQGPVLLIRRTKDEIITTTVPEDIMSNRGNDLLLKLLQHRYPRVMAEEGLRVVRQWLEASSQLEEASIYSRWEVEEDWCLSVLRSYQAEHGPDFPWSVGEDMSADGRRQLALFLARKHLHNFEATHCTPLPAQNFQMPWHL", "assay": "biochemical", "format": "binding"}, "[4]": {"target": "T1, ABHD16A", "assay": "gel-based ABPP of LCLs treated in situ", "format": "cell-based", "conditions": "1 µM, 4 h in situ"}, "[5]": {"target": "T1, ABHD16A", "assay": "competitive gel-based ABPP, K562 cells treated in situ", "format": "cell-based", "conditions": "in situ IC50 for ABHD16A, 4 h treatment, 37 °C"}, "[6]": {"target": "T2, mouse ABHD16A (Mus musculus, UniProt Q9Z1Q2)", "T2 sequence (Q9Z1Q2 1-558)": "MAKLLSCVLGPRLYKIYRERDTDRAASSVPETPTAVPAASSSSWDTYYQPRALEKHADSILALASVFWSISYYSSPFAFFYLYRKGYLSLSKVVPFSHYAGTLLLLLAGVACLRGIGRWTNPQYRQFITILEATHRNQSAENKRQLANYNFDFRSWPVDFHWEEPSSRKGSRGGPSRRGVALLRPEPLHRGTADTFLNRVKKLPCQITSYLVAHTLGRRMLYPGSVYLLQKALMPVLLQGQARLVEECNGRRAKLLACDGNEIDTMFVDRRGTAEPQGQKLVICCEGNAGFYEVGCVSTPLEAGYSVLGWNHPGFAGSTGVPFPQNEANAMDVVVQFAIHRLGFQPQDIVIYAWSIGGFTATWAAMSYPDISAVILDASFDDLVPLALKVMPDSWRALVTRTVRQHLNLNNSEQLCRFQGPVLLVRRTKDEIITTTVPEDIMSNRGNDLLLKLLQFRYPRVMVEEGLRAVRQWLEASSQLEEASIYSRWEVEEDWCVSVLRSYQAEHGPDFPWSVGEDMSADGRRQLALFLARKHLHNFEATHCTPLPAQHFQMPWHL", "assay": "competitive gel-based ABPP, mouse ABHD16A-transfected HEK293T proteome", "format": "binding"}, "[7]": {"tested_on": "thioglycollate-elicited mouse peritoneal macrophages", "assay": "cellular and secreted lyso-PS of thioglycollate-elicited peritoneal macrophages", "format": "cell-based", "conditions": "4 h", "procedure,_shortened": "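Thioglycollate-elicited peritoneal macrophages from wild-type, ABHD12−/− or ABHD16A−/− mice. 2 x 10^6 cells plated and adhered 2 h at 37 °C. Washed, then test compound (1 μM) or DMSO given for 4 h in serum-free, phenol red-free RPMI. LPS 5 μg/mL in PBS for 7 h. Media (4 mL) and cells extracted with CHCl3:MeOH. Lipids quantified by LC-MS MRM against internal standards, normalized to cell number.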"}, "[8]": {"tested_on": "PS lipase activity of mouse peritoneal macrophages", "assay": "PS lipase activity of membrane proteomes of peritoneal macrophages", "format": "biochemical", "conditions": "vehicle- and LPS-stimulated macrophages; 1 µM, 30 min, 37 °C", "procedure,_shortened": "(§2)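 Membrane proteome (20 μg) incubated with 100 μM lipid substrate in PBS (100 μL), shaking, […] for 30 min. Quenched with 2:1 CHCl3:MeOH and internal standard, then extracted twice. Product quantified by LC-QTOF-MS, ESI negative mode, as peak area relative to internal standard. Non-enzymatic rate from heat-denatured proteome (95 °C, 15 min) subtracted.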"}, "[9]": {"tested_on": "additional off-targets (serine hydrolase activities)", "assay": "ABPP-SILAC of serine hydrolase activities in COLO205 cells treated in situ", "format": "cell-based, human", "conditions": "1 μM, 4 h, 37 °C"}, "[10]": {"target": "T1, ABHD16A", "assay": "PS substrate", "format": "biochemical", "conditions": "95% interval for the reported IC50 value, human ABHD16A PS lipase activity"}, "[11]": {"tested_on": "thioglycollate-elicited mouse peritoneal macrophages", "assay": "secreted cytokines of thioglycollate-elicited peritoneal macrophages", "format": "cell-based", "conditions": "4 h", "procedure,_shortened": "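Peritoneal macrophages elicited by thioglycollate from wild-type, ABHD12−/− or ABHD16A−/− mice. 2 x 10^6 cells allowed to adhere 2 h, then washed. Test compound (1 μM) or DMSO applied for 4 h in serum-free, phenol red-free RPMI, then LPS (5 μg/mL, 7 h, in PBS). Cytokines measured in 0.5 mL harvested medium by mouse single-analyte ELISA.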"}, "[12]": {"target": "T1, ABHD16A", "assay": "ABPP-SILAC of serine hydrolase activities in COLO205 cells treated in situ", "format": "cell-based", "conditions": "1 μM, 4 h, 37 °C"}, "[13]": {"tested_on": "PS lipase activity of human LCLs", "assay": "PS lipase activity of membrane proteomes of lymphoblast cell lines", "format": "biochemical", "conditions": "1 µM, 30 min, 37 °C; all LCL samples", "procedure,_shortened": "as §2"}, "[14]": {"target": "T3, ABHD16A (WT and S355A mutant) (Homo sapiens, UniProt O95870)", "T3 sequence (O95870 1-558)": "T1 sequence (O95870 1-558)", "assay": "activity-dependent labeling of ABHD16A in transfected HEK293T cell lysates", "format": "binding", "conditions": "0.2 µM, 30 min, 37 °C"}, "[15]": {"tested_on": "ABHD12", "conditions": "read-out: IC50, competitive ABPP; brain serine hydrolases; cited from earlier work"}, "[16]": {"tested_on": "ABHD16A/BAT5", "conditions": "read-out: IC50, competitive ABPP; uncharacterized 60 kDa membrane enzyme tentatively identified as ABHD16A/BAT5; cited from earlier work"}, "[17]": {"conditions": "ABHD12−/− macrophages, pre-treatment 1 μM"}, "[18]": {"conditions": "ABHD16A−/− macrophages, basal or LPS stimulation, 1 µM"}, "[19]": {"conditions": "wild-type macrophages, pre-treatment 1 μM, LPS 5 μg/mL, 7 h"}},
  "data": [
    {"smiles": "CCCCCCCCCCCCCC1OC(=O)/C1=C\\CCCCC(N)=O", "note": "(centres unmarked) [KC01]", "values": [
      {"measurement": "secreted lyso-PSs of the ABHD12-null LCL", "setting": "[1]; PHARC subject-derived LCL", "value": "significantly lowered"},
      {"measurement": "cellular lyso-PSs of LCLs", "setting": "[1]; all LCLs", "value": "decreased cellular lyso-PSs"},
      {"measurement": "cellular lyso-PSs versus DMSO-treated control cells", "setting": "[2]", "value": "significant reductions"},
      {"measurement": "other lipids (PSs, PCs, PEs, lyso-PCs, lyso-PEs, MAGs)", "setting": "[2]", "value": "No changes"},
      {"measurement": "secreted lyso-PSs (18:1 and 18:0)", "setting": "[2]; serum-free media", "value": "decreased"},
      {"measurement": "IC50", "setting": "[3]", "value": "200 to 500", "unit": "nM"},
      {"measurement": "inhibition of ABHD16A in LCLs by gel-based ABPP", "setting": "[4]", "value": "confirmed inhibition"},
      {"measurement": "IC50", "setting": "[5]", "value": "~300", "unit": "nM"},
      {"measurement": "IC50", "setting": "[6]", "value": "200 to 500", "unit": "nM"},
      {"measurement": "LPS-induced increases in lyso-PSs", "setting": "[7]; [17]", "value": "blocked"},
      {"measurement": "cellular or secreted lyso-PS and other measured lipids", "setting": "[7]; [18]", "value": "no changes"},
      {"measurement": "basal and LPS-induced increases in cellular and secreted lyso-PSs", "setting": "[7]; [19]", "value": "reduced"},
      {"measurement": "PS lipase activity of macrophage membrane proteomes", "setting": "[8]", "value": "blocked"},
      {"measurement": "partial inhibition of a handful of additional off-targets (ABPP-SILAC)", "setting": "[9]", "value": "50–80%"},
      {"measurement": "IC50", "setting": "[10]", "value": "69 to 105", "unit": "nM"},
      {"measurement": "LPS-induced increases in cytokine secretion", "setting": "[11]; [17]", "value": "blocked"},
      {"measurement": "secreted proinflammatory cytokines (IL-6 and TNF-α)", "setting": "[11]; [18]", "value": "no changes"},
      {"measurement": "LPS-induced cytokine release", "setting": "[11]; [19]", "value": "significantly blunted"},
      {"measurement": "light:heavy ratio for ABHD16A (ABPP-SILAC)", "setting": "[12]", "value": 0.02},
      {"measurement": "PS lipase activity of LCL membrane proteomes", "setting": "[13]", "value": "inhibited"}
    ]},
    {"smiles": "CCCCCCCCCCCCCC1OC(=O)/C1=C\\CCCC(=O)NCCCCCNC(=O)c1ccc(-c2c3ccc(=[N+](C)C)cc-3oc3cc(N(C)C)ccc23)c(C(=O)[O-])c1", "note": "(centres unmarked) [WHP01]", "values": [
      {"measurement": "labeling of ABHD16A by fluorescent probe", "setting": "[14]", "value": "labeled WT-ABHD16A but not the catalytic serine S355A mutant"}
    ]},
    {"smiles": "CCCCCCCCCCC[C@@H](C[C@@H]1OC(=O)[C@H]1CCCCCC)OC(=O)[C@H](CC(C)C)NC=O", "note": "[THL, tetrahydrolipstatin]", "values": [
      {"measurement": "IC50", "setting": "[15]", "value": "~100", "unit": "nM"},
      {"measurement": "IC50", "setting": "[16]", "value": "~100", "unit": "nM"}
    ]}
  ]
}
